In ChEMBL document CHEMBL4513216, “Probing the Open Global Health Chemical Diversity Library for Multistage-Active Starting Points for Next-Generation Antimalarials” (ACS Infect Dis, 2020):

Assay: Toxicity liver stage against HepG2, at 10uM
Format: cell-based
Design: test concentration 10 uM, cell line HepG2-A16-CD81EGFP
Conditions: human, HepG2-A16-CD81EGFP cells; read-out: INHIBITION
In short: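 Uninfected HepG2-A16-CD81EGFP cells, 3 × 10^3 per well, 1536-well, plated on prespotted compound at 10 μM final, parasite-free screening media added to match infected plates; puromycin 10 μM positive, DMSO 0.5% negative; run in parallel with 48 h PbLuc assay at 37 °C, 5% CO2; viability by CellTiter-Glo luminescence, normalized to controls.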

| Structure (SMILES) | cytotoxicity at 10 µM [%] |
| --- | --- |
| CCn1c(=O)n(CC)c2cc(S(N)(=O)=O)ccc21 | -7.72 |
| N#Cc1cccc(CN2C[C@@H](F)[C@@H](OCc3nc4ccccc4[nH]3)C2)c1 | 6 |
| O=C(NC[C@H]1OC[C@@H](NC2COC2)[C@@H]1O)C1CCCC1 | -3.11 |
| Cn1cc(CN2C[C@@H](F)[C@@H](OCc3nc4cnccc4[nH]3)C2)cn1 | 6.88 |
| COc1ccc(OC)c(NC(=O)c2c(C)cn(C)c2CC(=O)O)c1 | -1.52 |
| COC1CN(C(=O)C2CC2)CCC(=O)N(C)c2ccccc21 (stereo not given) | -8.67 |
| CCc1nc2c(c(C)c(C)n2Cc2cccnc2)c(N)c1C | 6.7 |
| COCC(=O)N(Cc1ccc2[nH]ccc2c1)C1CC1 | -2.46 |
| CCS(=O)(=O)c1cccc(C(=O)Nc2cccc3c2C(=O)N(C)C3=O)c1 | -139 |
| COC(CNC(=O)c1cn(C)nn1)c1ccc(C)s1 (stereo not given) | -8.11 |
| Cn1cc(CN2C[C@@H](N3CCCC3=O)[C@H]3OCCC[C@H]32)cn1 | 8.92 |
| CCS(=O)(=O)N1CCc2nnc(CN(C)C(C)C)n2CC1 | 0.872 |
| CC(C)CN1C(=O)CO[C@@H]2CN(C(=O)N(C)C)C[C@H]21 | 0.657 |
| CN(C)C(=O)N1CCC2(C1)CN(c1cccnc1)C(=O)CN2C (stereo not given) | 6.96 |
| CN(C)CCO[C@@H]1CC[C@H]2[C@H]1OCCN2C(=O)c1ccncc1 | 5 |
| O=C(O)c1cc(C2CC2)nc2c(Cl)cnn12 | 8.63 |
| CNC(=O)c1cn[nH]c1C1CCN(Cc2ccccc2OC)C1 (stereo not given) | 7.16 |
| Cc1cc(N)nc(C2(C)CCCN2C(=O)Cc2ccc(F)cc2)n1 (stereo not given) | -27.5 |
| CCCNC(=O)C1(CC2CC(c3ccccc3OC)=NO2)CCOCC1 (stereo not given) | 21.8 |
| CCC(=O)N1CCC(Cc2ccccc2-c2ccccc2F)(C(N)=O)C1 (stereo not given) | -10.8 |
| CC(=O)N1CCCC(c2ccc(Br)cn2)C1 (stereo not given) | -24.1 |
| Cc1cc(C)nc(Nc2cncc(C3CCCN(S(C)(=O)=O)C3)n2)n1 (stereo not given) | -16.1 |

| Structure (SMILES) | cytotoxicity at 10 µM [%] |
| --- | --- |
| CCc1cccc2cc(CNCCCN3CCOCC3)c(=O)[nH]c12 | -0.918 |
| CCCn1ncc(CN2C[C@@H]3CCCN3C[C@@H]2Cc2ccccc2)c1C | -8.16 |
| O=S(=O)(c1cccs1)N1CCCCC1c1ccn[nH]1 (stereo not given) | -3 |
| COc1cccc(CN2CCC(c3nnc(-c4cnc(C)cn4)o3)C2)c1 (stereo not given) | -10.4 |
| Cc1ccc(C(=O)CC(SC2CCCCC2)C(=O)O)cc1 (stereo not given) | 7.53 |
| Cc1cc(CN2CCCN(c3ccc(C#N)cc3)CC2)no1 | 2.07 |
| c1nc2c(c(N3CCCC(Cn4cncn4)C3)n1)CCC2 (stereo not given) | 52.4 |
| CC(=O)c1cccc(OCCCC(=O)N(C)C2CCN(C)CC2)c1 | 3.07 |
| OCCN1CCN(CC2(O)CCCCC2)CC1 | 3.66 |
| CN1CCC(CNC(=O)NCc2ccc(N(C)C)cc2)CC1 | -1.42 |
| COc1ccc(C(=O)NS(=O)(=O)c2cncc(Br)c2)c(OC)c1 | -0.402 |
| CC(OCC(F)(F)F)C(=O)N1CCOCC1 (stereo not given) | -11.9 |
| Cc1cnn(CC2CCCN2C(=O)Cc2c(C)noc2C)c1 (stereo not given) | 0.983 |
| COc1ccc(-n2ccc(C(=O)N(C)C(C)C3(C)CC3)n2)cc1 (stereo not given) | -2.41 |
| C=C(C)CN1CCOC(Cn2cncn2)C1 (stereo not given) | -52 |
| CCCc1nc(Cn2c(=O)n(C)c3ccccc32)no1 | -43 |
| O=C1C(NCc2cccc(O)c2)CCN1Cc1ccccc1 (stereo not given) | -0.539 |
| CCC(CNC(=O)N1CCOCC2(CCOCC2)C1)c1ccccc1 (stereo not given) | 5.17 |
| Clc1ccccc1C1CN(CCc2ccncc2)CCO1 (stereo not given) | 3.61 |
| COCC(NC(=O)NCc1ccc(C)c(F)c1)c1ccco1 (stereo not given) | 4.96 |
| NC(=O)C(CNC(=O)Cc1ccc(F)cc1)Cc1ccc(F)cc1 (stereo not given) | 3.02 |
| Cc1nccc(NCc2cncc3c2CCN(CCN(C)C)C3)n1 | -104 |

| Structure (SMILES) | cytotoxicity at 10 µM [%] |
| --- | --- |
| CN(C)C(=O)CO[C@H]1CO[C@@]2(CCN(Cc3ccoc3)C2)C1 | -111 |
| CCn1c(C)nnc1SCCn1cc(-c2nccs2)nn1 | 2.91 |
| CC(C)CCN1CC2(CCN(C(=O)C3(C)CC3)CC2)OC1=O | 1.84 |
| Cc1cc(C(=O)N(Cc2c(C)nn(C)c2C)C(C)C)nc(C)n1 | -9.85 |
| OC[C@H]1CN(C2Cc3ccccc3C2)C[C@H]1CN1CCC(O)CC1 | 0.0255 |
| CCc1ncc(C(=O)N(CC)CCOC)cn1 | 2.24 |
| CCNC(=O)[C@@H]1C[C@H](NC(=O)c2cc(=O)[nH]c3ccc(C)cc23)CN1C | 7.44 |
| Cc1ccc(-n2cc(CN3CCN(C)[C@@H]4CS(=O)(=O)C[C@@H]43)cn2)cc1 | -8.67 |
| N#Cc1ccccc1CC1CCCS(=O)(=O)C1 (stereo not given) | -3.11 |
| CC(=O)N1CC2(CCN(c3nccc4ccccc34)CC2)CC1C(=O)O (stereo not given) | 4.65 |
| Cc1cc(N[C@@H](CO)c2ccccc2)n2nc(C)c(C)c2n1 | -0.054 |
| CCc1c(O)nc(SC(C)CC)n(-c2ccccc2)c1=O (stereo not given) | 4.22 |
| Cn1ncc2c(NCCn3cccc3)nc(C3CCCC3)nc21 | 3.07 |
| COc1ncc(-c2cc(-c3ccn(C)c3)nc(N)c2C#N)cn1 | 0.471 |
| C=C(C)COc1cccc(CNCCc2c[nH]cn2)c1 | 8.95 |
| CC(C)c1cc(=O)[nH]c(-c2ccccc2CN2CCC(C)(C)C2)n1 | -42 |
| Cc1nc(C(C)NC(=O)c2cn(C/C=C/c3ccccc3)nn2)n[nH]1 (stereo not given) | 10.7 |
| CCOCCN1CCN([C@@H]2c3ccccc3C3(CCNCC3)[C@H]2O)CC1 | -0.777 |
| Cc1cccc2cc(CN3CCC(N4CCCC4)CC3)c(=O)[nH]c12 | -3.45 |
| Cc1cc2c(=O)n(CCSc3ncn[nH]3)cnc2s1 | 8.87 |
| Cc1cnccc1N1CCCN(Cc2ccc(-c3cc[nH]n3)o2)CC1 | -5.13 |
| Cc1ncc(S(C)(=O)=O)c(N(C)CCCc2cnn(C)c2)n1 | -1.07 |

| Structure (SMILES) | cytotoxicity at 10 µM [%] |
| --- | --- |
| CN1CC2(CCNCC2)CC1C(=O)NCCCNc1cccnc1 (stereo not given) | 6.24 |
| c1ccc(OCCCn2ccnc2-c2cn(C3CCNCC3)nn2)cc1 | -18.1 |
| COCCn1cnnc1CCNc1cc(C)nc2ccnn12 | -1.42 |
| O=C(NCc1cn2c(n1)SCC2)c1ccc(CN2CCCCC2)cc1 | -1.08 |
| Cc1cc(NCC2CCCO2)cc(=O)n1C (stereo not given) | -8.19 |
| O=C1NC(=O)c2c3c(nc(O)c21)CCCC3 | -4.69 |
| Cc1nc(CN2CCCC(NCc3nc4ccccc4s3)C2)no1 (stereo not given) | -0.84 |
| CC(C)c1noc(CN2CCCC2c2noc(C(C)C)n2)n1 (stereo not given) | -5.89 |
| CCN(Cc1nc2c(cnn2C)c(=O)[nH]1)Cc1ccco1 | -2.8 |
| CNC(=O)CCNC(=O)CCc1c(C)nc2cc(O)nn2c1C | -2.7 |
| CC(=O)N1CCCC1C(=O)NCCOc1ccc(C(C)C)cc1 (stereo not given) | -5.26 |
| O=C(c1ccc(N2CCCC2)nn1)N1CCCC(n2ccnc2)C1 (stereo not given) | -16.2 |
| CC1CN(CC(=O)NC2CCOCC2)CCN1Cc1nccn1C (stereo not given) | -6.57 |
| c1cncc(-c2noc(CNC3CCc4ncnn4C3)n2)c1 (stereo not given) | -5.57 |
| CC(=O)c1cccc(NC(=O)CCn2nc(-c3cccs3)oc2=O)c1 | -4.47 |
| N#Cc1ccc(S(=O)(=O)NC(=O)COc2ccc3c(c2)CCC3)cc1 | -9.36 |
| N#Cc1cn(C2CC2)c(=O)n(CC(O)c2ccccc2C(F)(F)F)c1=O (stereo not given) | -4.22 |
| CC(NC(=O)c1ccsc1)c1ccc2c(c1)NC(=O)CO2 (stereo not given) | -11.7 |
| Cc1nn(C)c(Cl)c1C1CCCN1CC(=O)NCc1ccco1 (stereo not given) | 1.48 |
| CC(C)CN(CCc1ccccc1)Cc1nc2c(cnn2C)c(=O)[nH]1 | -6.94 |
| O=C(c1ccc(O)nc1)N1CCC(Nc2cccnn2)CC1 | -8.83 |
| CS(=O)(=O)NC1CCCN(C(=O)NCc2cccc(F)c2)C1 (stereo not given) | -18.8 |

| Structure (SMILES) | cytotoxicity at 10 µM [%] |
| --- | --- |
| Cc1nc(CN(C)C2CCN(Cc3cccc4c3OCCO4)C2)no1 (stereo not given) | -13.9 |
| CCc1nccn1C1CCCN(C(=O)c2ccc3[nH]nnc3c2)C1 (stereo not given) | 7.15 |
| CC1CCCN(CCNC(=O)c2ccn(-c3ccccc3)n2)C1 (stereo not given) | -3.81 |
| O=c1oc(-c2ccc(F)cc2)nn1CN1CCN(C2CCCC2)CC1 | -1.78 |
| Cc1cnn(C2CN(Cc3nc(C(C)(C)C)no3)C2)c1 | -7.28 |
| Cn1ncc2c(=O)[nH]c(CN(Cc3cccc(F)c3)C3CC3)nc21 | -13.1 |
| CCc1nc(C)c(C(=O)NCCNc2ncccn2)s1 | -2.16 |
| Cc1ccc(-c2cc(CNC(=O)N3CCC(CO)CC3)on2)cc1 | -7.69 |
| CC(C)n1ccnc1CN1CCCN(C(=O)c2cc(Cl)c[nH]2)CC1 | -3.79 |
| Cc1nc(CN2CCCC(NCCc3ccccc3Cl)C2)no1 (stereo not given) | -11.8 |
| Cc1cnn(C2CCCN(C(=O)c3cnc4ccccc4n3)C2)c1 (stereo not given) | -10.7 |
| O=C(NCCNc1ncccn1)N1CCSCC1 | -8.26 |
| O[C@@]1(c2ccccn2)CC[C@H]2CN(Cc3ccccn3)C[C@H]21 | -4.97 |
| Cn1ccnc1CN1CCCC(Cc2ccnc3ccncc23)CC1 (stereo not given) | -0.751 |
| Cn1ccnc1NC[C@@H]1CCC[C@@H]2CN(Cc3nccs3)C[C@@H]21 | 14 |
| O=C(c1ccco1)N1C[C@H]2CCCN(Cc3ccc(F)cc3)[C@H]2C1 | 0.255 |
| Cc1cc(NCCO)nc(N2CCC(Cc3ccccc3)CC2)c1C#N | 4.35 |
| Cc1cc(CN2CC[C@]3(C[C@@H](OCC(=O)N(C)C)CO3)C2)no1 | -105 |
| CC(C)N1CCO[C@H]2CN(Cc3cc[nH]n3)C[C@H]21 | -108 |
| Cc1nnc(N2C[C@@H]3CCCO[C@@H]3[C@H](N3CCCC3=O)C2)s1 | 17.4 |
| CN1CCN(c2ncnc3c2CCN(S(=O)(=O)C2CC2)CC3)CC1 | -112 |
| Fc1cnc(N2CCCC3(COCCN(c4nccs4)C3)C2)nc1 (stereo not given) | 1.43 |
